Source: ChEMBL document CHEMBL5247599, “New β-arylchalcogeno amines with procognitive properties targeting Carbonic Anhydrases and Monoamine Oxidases” (Eur J Med Chem, 2022)
Activity calls are given as the source filed them. The rule behind the calls is not given here.

Legend:
[1] = target: Carbonic anhydrase 1 (Homo sapiens) (UniProt P00915); test: Binding affinity to human CA1 by phenol red dye based stopped flow CO2 hydration assay; settings: filed as activator
Summary of the method: (§1)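 Purified recombinant human CA isoforms. CA-catalysed CO2 hydration was followed by stopped-flow with phenol red at 557 nm, taking initial rates over 10–100 s from at least six traces of the first 5–10% of reaction. Uncatalysed rates were subtracted. Activator stocks were 0.1 mM in deionised water, diluted down to 0.1 nM in assay buffer. K_A came from non-linear least-squares Michaelis–Menten fitting.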

[2] = target: Carbonic anhydrase 3 (Homo sapiens) (UniProt P07451); test: Binding affinity to human CA3 by phenol red dye based stopped flow CO2 hydration assay; settings: filed as activator; summary of the method: as §1
Carbonic anhydrase 3 (Homo sapiens), sequence (P07451 whole entry): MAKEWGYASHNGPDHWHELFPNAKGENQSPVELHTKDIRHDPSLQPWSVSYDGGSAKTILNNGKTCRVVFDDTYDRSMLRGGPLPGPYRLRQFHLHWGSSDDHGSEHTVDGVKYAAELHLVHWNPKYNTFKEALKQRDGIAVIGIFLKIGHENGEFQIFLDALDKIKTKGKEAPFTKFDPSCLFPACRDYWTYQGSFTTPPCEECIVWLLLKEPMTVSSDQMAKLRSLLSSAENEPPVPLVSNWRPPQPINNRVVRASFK

[3] = target: Carbonic anhydrase 4 (Homo sapiens) (UniProt P22748); test: Binding affinity to human CA4 by phenol red dye based stopped flow CO2 hydration assay; settings: filed as activator; summary of the method: as §1
Carbonic anhydrase 4 (Homo sapiens), sequence (P22748 whole entry): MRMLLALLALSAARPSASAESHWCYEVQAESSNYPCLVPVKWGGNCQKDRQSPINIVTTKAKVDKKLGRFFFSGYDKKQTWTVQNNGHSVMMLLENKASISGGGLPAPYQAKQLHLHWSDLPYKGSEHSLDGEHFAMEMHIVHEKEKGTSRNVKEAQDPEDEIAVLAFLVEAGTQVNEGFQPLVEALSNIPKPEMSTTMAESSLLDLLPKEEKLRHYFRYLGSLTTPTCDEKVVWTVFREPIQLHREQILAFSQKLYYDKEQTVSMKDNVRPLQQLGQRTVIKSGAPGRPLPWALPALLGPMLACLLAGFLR

[4] = target: Carbonic anhydrase 5A, mitochondrial (Homo sapiens) (UniProt P35218); test: Binding affinity to human CA5a by phenol red dye based stopped flow CO2 hydration assay; settings: filed as activator; summary of the method: as §1
Carbonic anhydrase 5A, mitochondrial (Homo sapiens), sequence (P35218 whole entry): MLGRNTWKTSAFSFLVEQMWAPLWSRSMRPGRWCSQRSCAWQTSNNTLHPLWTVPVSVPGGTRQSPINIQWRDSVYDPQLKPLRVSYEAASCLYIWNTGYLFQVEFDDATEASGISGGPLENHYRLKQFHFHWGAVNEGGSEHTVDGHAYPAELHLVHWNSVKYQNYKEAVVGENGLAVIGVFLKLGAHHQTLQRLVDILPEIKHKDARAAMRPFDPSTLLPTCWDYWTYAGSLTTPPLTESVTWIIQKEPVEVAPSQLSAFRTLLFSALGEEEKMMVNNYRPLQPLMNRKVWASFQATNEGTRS

[5] = target: Carbonic anhydrase 5B, mitochondrial (Homo sapiens) (UniProt Q9Y2D0); test: Binding affinity to human CA5b by phenol red dye based stopped flow CO2 hydration assay; settings: filed as activator; summary of the method: as §1
Carbonic anhydrase 5B, mitochondrial (Homo sapiens), sequence (Q9Y2D0 whole entry): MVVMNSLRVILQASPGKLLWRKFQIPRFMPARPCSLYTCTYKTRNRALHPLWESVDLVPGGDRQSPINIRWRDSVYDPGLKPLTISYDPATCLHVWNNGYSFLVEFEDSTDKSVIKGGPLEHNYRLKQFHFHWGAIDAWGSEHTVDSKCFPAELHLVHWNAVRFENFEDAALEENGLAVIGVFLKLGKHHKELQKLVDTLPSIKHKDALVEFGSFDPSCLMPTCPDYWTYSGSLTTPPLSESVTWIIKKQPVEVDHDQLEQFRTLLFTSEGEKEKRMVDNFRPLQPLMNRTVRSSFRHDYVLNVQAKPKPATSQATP

[6] = target: Carbonic anhydrase 6 (Homo sapiens) (UniProt P23280); test: Binding affinity to human CA6 by phenol red dye based stopped flow CO2 hydration assay; settings: filed as activator; summary of the method: as §1
Carbonic anhydrase 6 (Homo sapiens), sequence (P23280 whole entry): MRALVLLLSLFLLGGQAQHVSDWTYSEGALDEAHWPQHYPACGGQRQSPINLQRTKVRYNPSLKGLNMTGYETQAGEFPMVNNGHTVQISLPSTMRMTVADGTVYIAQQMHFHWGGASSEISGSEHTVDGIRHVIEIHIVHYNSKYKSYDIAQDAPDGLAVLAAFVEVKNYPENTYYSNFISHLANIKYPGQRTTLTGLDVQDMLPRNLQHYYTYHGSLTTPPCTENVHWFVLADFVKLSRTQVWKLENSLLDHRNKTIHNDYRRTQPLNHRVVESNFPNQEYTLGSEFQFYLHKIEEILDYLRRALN

[7] = target: Carbonic anhydrase 7 (Homo sapiens) (UniProt P43166); test: Binding affinity to human CA7 by phenol red dye based stopped flow CO2 hydration assay; settings: filed as activator; summary of the method: as §1
Carbonic anhydrase 7 (Homo sapiens), sequence (P43166 whole entry): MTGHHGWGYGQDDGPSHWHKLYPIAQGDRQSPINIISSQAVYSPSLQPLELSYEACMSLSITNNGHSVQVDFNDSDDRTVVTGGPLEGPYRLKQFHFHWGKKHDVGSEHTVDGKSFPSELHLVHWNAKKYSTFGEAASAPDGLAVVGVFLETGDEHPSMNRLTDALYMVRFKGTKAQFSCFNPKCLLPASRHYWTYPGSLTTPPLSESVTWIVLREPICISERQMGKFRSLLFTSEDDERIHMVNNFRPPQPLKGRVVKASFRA

[8] = target: Carbonic anhydrase 9 (Homo sapiens) (UniProt Q16790); test: Binding affinity to human CA9 by phenol red dye based stopped flow CO2 hydration assay; settings: filed as activator; summary of the method: as §1
[9] = target: Carbonic anhydrase 12 (Homo sapiens) (UniProt O43570); test: Binding affinity to human CA12 by phenol red dye based stopped flow CO2 hydration assay; settings: filed as activator; summary of the method: as §1
Carbonic anhydrase 12 (Homo sapiens), sequence (O43570 whole entry): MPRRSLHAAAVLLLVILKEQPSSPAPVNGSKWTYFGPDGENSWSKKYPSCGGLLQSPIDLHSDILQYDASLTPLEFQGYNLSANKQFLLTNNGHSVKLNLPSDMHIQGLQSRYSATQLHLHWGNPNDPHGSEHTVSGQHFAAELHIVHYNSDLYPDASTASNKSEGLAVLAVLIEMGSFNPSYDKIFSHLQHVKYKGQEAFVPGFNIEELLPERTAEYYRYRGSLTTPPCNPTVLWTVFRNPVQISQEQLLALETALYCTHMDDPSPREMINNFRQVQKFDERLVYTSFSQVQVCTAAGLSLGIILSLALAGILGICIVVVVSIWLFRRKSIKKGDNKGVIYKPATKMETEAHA

[10] = target: Carbonic anhydrase 13 (Homo sapiens) (UniProt Q8N1Q1); test: Binding affinity to human CA13 by phenol red dye based stopped flow CO2 hydration assay; settings: filed as activator; summary of the method: as §1
Carbonic anhydrase 13 (Homo sapiens), sequence (Q8N1Q1 whole entry, looked up): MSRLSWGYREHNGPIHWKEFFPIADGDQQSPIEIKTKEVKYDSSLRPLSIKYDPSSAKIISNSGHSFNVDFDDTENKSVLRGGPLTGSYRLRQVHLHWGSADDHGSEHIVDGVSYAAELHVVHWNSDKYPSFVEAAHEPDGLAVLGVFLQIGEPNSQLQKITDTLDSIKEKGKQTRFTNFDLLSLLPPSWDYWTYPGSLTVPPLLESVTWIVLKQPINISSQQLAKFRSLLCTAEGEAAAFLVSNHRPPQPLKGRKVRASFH

[11] = target: Carbonic anhydrase 14 (Homo sapiens) (UniProt Q9ULX7); test: Binding affinity to human CA14 by phenol red dye based stopped flow CO2 hydration assay; settings: filed as activator; summary of the method: as §1
Carbonic anhydrase 14 (Homo sapiens), sequence (Q9ULX7 whole entry): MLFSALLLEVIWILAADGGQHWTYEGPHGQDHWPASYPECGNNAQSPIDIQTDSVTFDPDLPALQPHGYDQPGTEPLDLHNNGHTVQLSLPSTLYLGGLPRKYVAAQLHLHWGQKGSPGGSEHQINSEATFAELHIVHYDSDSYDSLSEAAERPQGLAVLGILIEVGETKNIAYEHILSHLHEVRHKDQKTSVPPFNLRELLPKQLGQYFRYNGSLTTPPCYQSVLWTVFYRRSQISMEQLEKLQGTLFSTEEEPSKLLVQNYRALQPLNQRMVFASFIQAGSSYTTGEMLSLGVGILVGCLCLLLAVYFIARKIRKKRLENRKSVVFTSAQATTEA

[12] = target: T1, Amine oxidase [flavin-containing] A (Homo sapiens, UniProt P21397); test: Inhibition of human recombinant MAO-A assessed as inhibition of 4-hydroxyquinoline formation using kynuramine as substrate by fluorescence spectrophotometry analysis
T1 sequence (P21397 whole entry): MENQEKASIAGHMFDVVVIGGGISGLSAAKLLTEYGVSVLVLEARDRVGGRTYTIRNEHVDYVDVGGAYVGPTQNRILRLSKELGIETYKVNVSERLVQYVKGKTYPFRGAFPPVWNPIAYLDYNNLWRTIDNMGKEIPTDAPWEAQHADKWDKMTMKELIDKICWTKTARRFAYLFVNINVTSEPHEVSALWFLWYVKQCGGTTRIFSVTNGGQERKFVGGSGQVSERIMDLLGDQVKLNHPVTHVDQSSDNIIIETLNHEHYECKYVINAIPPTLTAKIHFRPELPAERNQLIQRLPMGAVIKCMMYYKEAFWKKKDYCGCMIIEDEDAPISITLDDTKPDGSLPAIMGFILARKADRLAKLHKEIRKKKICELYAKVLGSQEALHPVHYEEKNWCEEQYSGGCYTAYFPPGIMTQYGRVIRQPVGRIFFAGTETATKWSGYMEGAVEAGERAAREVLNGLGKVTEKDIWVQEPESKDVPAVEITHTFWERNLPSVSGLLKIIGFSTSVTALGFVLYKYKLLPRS
Summary of the method: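 Recombinant human MAO-A with kynuramine as substrate. The 4-hydroxyquinoline product was quantified by fluorescence spectrophotometry, and IC50 values were determined.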

[13] = target: T2, Amine oxidase [flavin-containing] B (Homo sapiens, UniProt P27338)
T2 sequence (P27338 whole entry): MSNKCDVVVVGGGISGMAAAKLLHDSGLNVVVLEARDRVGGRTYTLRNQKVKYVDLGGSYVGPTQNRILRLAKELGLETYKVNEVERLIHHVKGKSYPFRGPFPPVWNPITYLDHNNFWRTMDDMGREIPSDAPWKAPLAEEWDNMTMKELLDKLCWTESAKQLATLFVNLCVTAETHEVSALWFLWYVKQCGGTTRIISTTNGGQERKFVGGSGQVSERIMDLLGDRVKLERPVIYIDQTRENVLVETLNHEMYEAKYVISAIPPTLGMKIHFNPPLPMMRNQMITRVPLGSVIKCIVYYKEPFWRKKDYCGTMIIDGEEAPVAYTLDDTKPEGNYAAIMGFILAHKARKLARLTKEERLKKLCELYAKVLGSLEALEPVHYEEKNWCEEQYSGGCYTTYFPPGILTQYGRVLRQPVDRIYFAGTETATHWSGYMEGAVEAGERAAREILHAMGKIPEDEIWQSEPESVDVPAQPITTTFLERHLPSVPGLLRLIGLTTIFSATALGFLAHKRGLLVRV

Mus musculus [14] = test: Pro-cognitive activity in C57Bl6 mouse assessed as attenuation of long-term memory deficit by measuring increase in exploration time for novel object at 25 nmol/uL, icv measured after 24 hrs by novel object recognition test; format: functional, organism-based
Summary of the method: (§2)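 Novel object recognition in adult male C57Bl6 mice. Habituation was 10 min in an empty arena. Twenty-four hours later, mice explored two identical objects for 5 min, then received an immediate 5 µL lateral-ventricle infusion at 1 µL/min. A 5-min retention test with one familiar and one novel object followed 24 h later. Scores were % exploration time and DI = (tN−tF)/(tN+tF).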

Mus musculus [15] = test: Pro-cognitive activity in C57Bl6 mouse assessed as attenuation of long-term memory deficit by measuring increase in exploration time for novel object by measuring discrimination index at 50 nmol/uL, icv measured after 24 hrs by novel object recognition test; format: functional; summary of the method: as §2
Mus musculus [16] = test: Pro-cognitive activity in C57Bl6 mouse assessed as attenuation of long-term memory deficit by measuring increase in exploration time for novel juvenile by measuring discrimination index at 25 nmol/uL, icv measured after 48 hrs by novel object recognition test; format: functional
Summary of the method: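 Social recognition in adult male C57Bl6 mice with intracerebroventricular cannulae. Habituation was 10 min with two empty cups. Twenty-four hours later, a novel 3–4-week-old juvenile was placed under one cup for 10 min of exploration, followed immediately by a 5 µL infusion at 1 µL/min. Retention 48 h later offered familiar versus novel juvenile, scoring snout-to-cup contact. DI = (tN−tF)/(tN+tF).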

[17] = Toxicity in overnight fasted C57Bl6 mouse assessed as reduction in food intake at 50 nmol/uL administered directly into lateral ventricle measured for 2 hrs; settings: in vivo, icv_or_intrathecal
Summary of the method: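 Overnight-fasted male C57Bl6 mice received a lateral-ventricle infusion. Food was presented 30 min later, and intake was recorded at 0.5 h intervals over 2 h as cumulative consumption corrected for body weight; n = 8–9 per group.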

Mus musculus [18] = test: Pro-cognitive activity in C57Bl6 mouse assessed as attenuation of long-term memory deficit by measuring increase in exploration time for novel object by measuring discrimination index at 25 nmol/uL, icv measured after 24 hrs by novel object recognition test

Carbonic anhydrase 1 (Homo sapiens), sequence (P00915 2-261 limits assumed): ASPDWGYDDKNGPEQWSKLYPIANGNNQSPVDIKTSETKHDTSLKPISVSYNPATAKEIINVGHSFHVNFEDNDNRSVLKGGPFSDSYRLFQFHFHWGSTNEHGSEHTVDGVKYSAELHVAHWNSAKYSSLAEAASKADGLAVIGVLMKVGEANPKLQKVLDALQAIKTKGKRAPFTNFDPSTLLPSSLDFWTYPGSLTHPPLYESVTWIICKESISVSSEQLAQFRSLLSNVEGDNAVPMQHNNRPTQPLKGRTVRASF

Ka [1]: 11.8 µM
Ka [2]: 26.8 µM
Ka [3]: 7.1 µM
Ka [4]: 12.4 µM
Ka [5]: 18.7 µM
Ka [6]: 70.9 µM
Ka [7]: 23.4 µM
Ka [8]: 74.8 µM
Ka [9]: 43.3 µM
Ka [10]: 82.4 µM
Ka [11]: 9.8 µM
IC50 [12]: 4.72 µM
IC50 [13]: 57.3 µM
SMILES: CC(N)CSc1ccccc1 (stereo not drawn)
Activity (Mus musculus [14]): inactive
Activity_index (Mus musculus [15]): 0.185
Activity_index (Mus musculus [16]): 0.038
Activity [17]: Non-Toxic
Activity_index (Mus musculus [18]): 0.111
